The values below come from ChEMBL document CHEMBL2390927, “Design, synthesis and antimicrobial evaluation of novel benzimidazole type of Fluconazole analogues and their synergistic effects with Chloromycin, Norfloxacin and Fluconazole” (2013).

The MIC is the least concentration at which growth counts as inhibited. The low end stands for greater potency, the high end for weaker potency.

Assay [1] concerns Candida. The assay is described as follows: Antifungal activity against Candida mycoderma after 24 hrs by two-fold serial dilution method. Type of assay: functional. In a few lines:
(§1)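 Spore suspension in sterile distilled water from one-day-old cultures on Sabouraud agar, final 1–5 × 10³ spore mL⁻¹. Compound stocks diluted in sterile RPMI 1640 as two-fold serial dilutions in microdilution plates. MIC is the lowest concentration completely inhibiting growth. Growth monitored visually and spectrophotometrically, in triplicate.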

Assay [2] deals with Candida albicans. Kind of assay: Antifungal activity against Candida albicans ATCC 76615 after 24 hrs by two-fold serial dilution method. Type of assay: functional. Conditions: ATCC 76615, 24 h. The method in brief: as §1
Assay [3] deals with Pseudomonas aeruginosa. The assay is described as follows: Ratio of chloromycin MIC to compound MIC for Pseudomonas aeruginosa ATCC 27853. Type of assay: functional.
Assay [4] concerns Escherichia coli. Kind of assay: Ratio of chloromycin MIC to compound MIC for Escherichia coli JM109. Type of assay: functional.
The next assay relates to Salmonella typhi. The assay is described as follows: Antibacterial activity against Bacillus typhi after 24 hrs by two-fold serial dilution method. Conditions: Salmonella enterica. It counts as functional, Salmonella enterica subsp. enterica serovar Typhi. In a few lines: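 Two-fold serial dilution in 96-well plates following NCCLS; compounds dissolved in DMSO as stocks, then diluted in Mueller-Hinton broth; bacterial suspension adjusted with sterile saline to 1 × 10⁵ CFU; MIC taken as lowest concentration completely inhibiting growth, monitored visually and spectrophotometrically; DMSO-plus-inoculum well as solvent control; triplicate.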

Assay [5] relates to Pseudomonas aeruginosa. The assay is described as follows: Antibacterial activity against Pseudomonas aeruginosa ATCC 27853 after 24 hrs by two-fold serial dilution method. Type of assay: functional. As to conditions: ATCC 27853, 24 h. The method in brief:
(§2)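 MIC taken as the lowest concentration giving complete growth inhibition, by standard two-fold serial dilution in 96-well plates following NCCLS. Stocks in DMSO, diluted in Mueller–Hinton broth. Inoculum adjusted with sterile saline to 1 × 10⁵ CFU. DMSO with inoculum and no drug served as solvent control. Growth read visually and spectrophotometrically, in triplicate.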

Assay [6] deals with Escherichia coli. Kind of assay: Antibacterial activity against Escherichia coli JM109 after 24 hrs by two-fold serial dilution method. Type of assay: functional. As to conditions: JM109, 24 h.
In assay [7] the test system is Bacillus. The assay is described as follows: Antibacterial activity against Bacillus proteus ATCC 13315 after 24 hrs by two-fold serial dilution method. It counts as functional. As to conditions: ATCC 13315, 24 h. The method in brief: as §2
Assay [8] relates to Micrococcus luteus. Kind of assay: Antibacterial activity against Micrococcus luteus ATCC 4698 after 24 hrs by two-fold serial dilution method. As to conditions: ATCC 4698, 24 h. Type of assay: functional. The method in brief: as §2
Assay [9] concerns Bacillus subtilis. The assay is described as follows: Antibacterial activity against Bacillus subtilis ATCC 21216 after 24 hrs by two-fold serial dilution method. It counts as functional. As to conditions: ATCC 21216, 24 h. In a few lines: as §2
Assay [10] deals with Staphylococcus aureus. Kind of assay: Antibacterial activity against methicillin-resistant Staphylococcus aureus N315 after 24 hrs by two-fold serial dilution method. Conditions: N315, 24 h. It counts as functional.
Assay [11] deals with Staphylococcus aureus. Kind of assay: Antibacterial activity against Staphylococcus aureus ATCC 6538 after 24 hrs by two-fold serial dilution method. It counts as functional. Conditions: ATCC 6538, 24 h.
The test system of assay [12] is Staphylococcus aureus. Kind of assay: Ratio of norfloxacin MIC to compound MIC for Staphylococcus aureus ATCC 6538. Type of assay: functional.
Assay [13] has as its system Staphylococcus aureus. Kind of assay: Ratio of chloromycin MIC to compound MIC for Staphylococcus aureus ATCC 6538. It counts as functional.
Assay [14] relates to Saccharomyces cerevisiae. The assay is described as follows: Ratio of fluconazole MIC to compound MIC for Saccharomyces cerevisiae. It counts as functional.
Assay [15] has as its system Candida. Kind of assay: Ratio of fluconazole MIC to compound MIC for Candida mycoderma. Type of assay: functional.
Assay [16] has as its system Aspergillus flavus. Kind of assay: Antifungal activity against Aspergillus flavus after 24 hrs by two-fold serial dilution method. It counts as functional. The method in brief:
as §1

For assay [17], the system named is Cyberlindnera jadinii. Kind of assay: Antifungal activity against Candida utilis after 24 hrs by two-fold serial dilution method. Type of assay: functional. As to conditions: Williopsis jadinii. In a few lines: as §1
Assay [18] deals with Saccharomyces cerevisiae. The assay is described as follows: Antifungal activity against Saccharomyces cerevisiae after 24 hrs by two-fold serial dilution method. Type of assay: functional. The method in brief:
as §1

The subject of assay [19] is Aspergillus flavus. The assay is described as follows: Potentiation of fluconazole-induced antifungal activity against Aspergillus flavus at 2 times MIC after 24 hrs by two-fold serial dilution method. It counts as functional.
The subject of assay [20] is Saccharomyces cerevisiae. Kind of assay: Potentiation of fluconazole-induced antifungal activity against Saccharomyces cerevisiae at 2 times MIC after 24 hrs by two-fold serial dilution method. Type of assay: functional.
The test system of assay [21] is Cyberlindnera jadinii. The assay is described as follows: Potentiation of fluconazole-induced antifungal activity against Candida utilis at 4 times MIC after 24 hrs by two-fold serial dilution method. It counts as functional.
Assay [22] has as its system Candida. The assay is described as follows: Potentiation of fluconazole-induced antifungal activity against Candida mycoderma at 2 times MIC after 24 hrs by two-fold serial dilution method. Type of assay: functional.
For assay [23], the system named is Candida albicans. Kind of assay: Potentiation of fluconazole-induced antifungal activity against Candida albicans ATCC 76615 at MIC after 24 hrs by two-fold serial dilution method. Type of assay: functional.
Assay [24] deals with Pseudomonas aeruginosa. Kind of assay: Potentiation of norfloxacin-induced antibacterial activity against Pseudomonas aeruginosa ATCC 27853 at 2 times MIC after 24 hrs by two-fold serial dilution method. Type of assay: functional.
The test system of assay [25] is Escherichia coli. Kind of assay: Potentiation of norfloxacin-induced antibacterial activity against Escherichia coli JM109 at 4 times MIC after 24 hrs by two-fold serial dilution method. It counts as functional.
Assay [26] relates to Bacillus. The assay is described as follows: Potentiation of norfloxacin-induced antibacterial activity against Bacillus proteus ATCC 13315 at 2 times MIC after 24 hrs by two-fold serial dilution method. Type of assay: functional.
The subject of assay [27] is Micrococcus luteus. Kind of assay: Potentiation of norfloxacin-induced antibacterial activity against Micrococcus luteus ATCC 4698 at MIC after 24 hrs by two-fold serial dilution method. It counts as functional.
Assay [28] has as its system Bacillus subtilis. Kind of assay: Potentiation of norfloxacin-induced antibacterial activity against Bacillus subtilis ATCC 21216 at MIC after 24 hrs by two-fold serial dilution method. It counts as functional.
The subject of assay [29] is Staphylococcus aureus. Kind of assay: Potentiation of norfloxacin-induced antibacterial activity against Staphylococcus aureus ATCC 6538 at MIC after 24 hrs by two-fold serial dilution method. It counts as functional.
The subject of assay [30] is Pseudomonas aeruginosa. Kind of assay: Potentiation of chloromycin-induced antibacterial activity against Pseudomonas aeruginosa ATCC 27853 at 4 times MIC after 24 hrs by two-fold serial dilution method. It counts as functional.
The test system of assay [31] is Escherichia coli. Kind of assay: Potentiation of chloromycin-induced antibacterial activity against Escherichia coli JM109 at 8 times MIC after 24 hrs by two-fold serial dilution method. It counts as functional.
Assay [32] deals with Bacillus. Kind of assay: Potentiation of chloromycin-induced antibacterial activity against Bacillus proteus ATCC 13315 at 4 times MIC after 24 hrs by two-fold serial dilution method. It counts as functional.
The test system of assay [33] is Micrococcus luteus. Kind of assay: Potentiation of chloromycin-induced antibacterial activity against Micrococcus luteus ATCC 4698 at 2 times MIC after 24 hrs by two-fold serial dilution method. It counts as functional.
For assay [34], the system named is Bacillus subtilis. The assay is described as follows: Potentiation of chloromycin-induced antibacterial activity against Bacillus subtilis ATCC 21216 at 2 times MIC after 24 hrs by two-fold serial dilution method. It counts as functional.

≈ marks a conversion by molar mass, not a printed value.

Turning to `FC(F)(F)c1cc(NCc2nc3ccccc3[nH]2)cc(C(F)(F)F)c1`, the MIC with Candida [1] came to 2 µg/mL (≈ 5.57 µM); in the assay on Candida albicans [2], 2 µg/mL (≈ 5.57 µM); with Salmonella typhi, 2 µg/mL (≈ 5.57 µM); with Pseudomonas aeruginosa [5] it was 4 µg/mL (≈ 11.1 µM); in the assay on Escherichia coli [6], 2 µg/mL (≈ 5.57 µM); in the assay on Bacillus [7], 2 µg/mL (≈ 5.57 µM). Also, the MIC against Micrococcus luteus [8] came out at 8 µg/mL (≈ 22.3 µM); against Bacillus subtilis [9] it was 4 µg/mL (≈ 11.1 µM); in the assay on Staphylococcus aureus [10], 16 µg/mL (≈ 44.5 µM); in the assay on Staphylococcus aureus [11], 2 µg/mL (≈ 5.57 µM); with Aspergillus flavus [16], 8 µg/mL (≈ 22.3 µM); in the assay on Cyberlindnera jadinii [17], 8 µg/mL (≈ 22.3 µM). Also, 2 µg/mL (≈ 5.57 µM) was the least that counted as inhibitory in the assay on Saccharomyces cerevisiae [18] (MIC). For the same molecule, the Ratio with Pseudomonas aeruginosa [3] was 4; in the assay on Escherichia coli [4], 8; in the assay on Staphylococcus aureus [12], 4; in the assay on Staphylococcus aureus [13], 4; in the assay on Saccharomyces cerevisiae [14] it was 8; in the assay on Candida [15], 2.
Regarding `Cl.Cl.Fc1ccc(CN(Cc2nc3ccccc3[nH]2)c2cc(C(F)(F)F)cc(C(F)(F)F)c2)c(F)c1`, the MIC amounted to 16 µg/mL in the assay with Candida [1]; 8 µg/mL against Candida albicans [2]; 16 µg/mL against Salmonella typhi; 16 µg/mL with Pseudomonas aeruginosa [5]; 32 µg/mL against Escherichia coli [6]; 16 µg/mL against Bacillus [7]. Moreover, the MIC turned out to be 8 µg/mL in the assay with Micrococcus luteus [8]; 8 µg/mL in the assay on Bacillus subtilis [9]; 16 µg/mL with Staphylococcus aureus [10]; 8 µg/mL in the assay on Staphylococcus aureus [11]; 8 µg/mL with Aspergillus flavus [16]; 16 µg/mL in the assay with Cyberlindnera jadinii [17]. In the assay with Saccharomyces cerevisiae [18], this molecule yielded an MIC of 8 µg/mL. Also, the “fractional inhibitory concentration index (FICI)” value with Aspergillus flavus [19] was found to be 0.375; with Saccharomyces cerevisiae [20], 0.375; in the assay on Cyberlindnera jadinii [21], 0.375; in the assay on Candida [22], 0.25; in the assay on Candida albicans [23], 0.375; in the assay with Pseudomonas aeruginosa [24], 0.25. Besides, the “fractional inhibitory concentration index (FICI)” value in the assay on Escherichia coli [25] is given as 0.375; in the assay on Bacillus [26], 0.25; with Micrococcus luteus [27], 0.25; in the assay on Bacillus subtilis [28] it was 0.25; in the assay with Staphylococcus aureus [29], 0.25; with Pseudomonas aeruginosa [30] it was 0.375. The “fractional inhibitory concentration index (FICI)” value is listed as 0.375 in the assay with Escherichia coli [31], 0.375 with Bacillus [32], 0.375 in the assay on Micrococcus luteus [33] and 0.5 in the assay with Bacillus subtilis [34].
